Measurements reported in ChEMBL document CHEMBL1126582, “Symmetry-based inhibitors of HIV protease. Structure-activity studies of acylated 2,4-diamino-1,5-diphenyl-3-hydroxypentane and 2,5-diamino-1,6-diphenylhexane-3,4-diol” (J Med Chem, 1993).
Values after ≈ are worked out from the molar mass of the structure shown.

Assays:
[1] = Estimated solubility (buffer pH 7.4); format: ADME; conditions: read-out: S
Summary of the method: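 Solubility was estimated in pH 7.4 phosphate buffer.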

[2] = In vitro for cytotoxicity in MT-4 lymphocytes in the absence of HIV infection; format: cell-based, MT4; conditions: human
Summary of the method: (§1)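 Uninfected MT-4 lymphocytes were cultured with compound. CC50 is the concentration at which 50% of cells remain viable.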

[3] = system: Human immunodeficiency virus 1; experiment: Compound was tested in vitro for inhibition of cytopathic effect of HIV-1 3B in MT-4 lymphocytes; format: functional, organism-based
Summary of the method: (§2)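 MT-4 lymphocytes were infected with HIV-1 3B at an MOI of either 0.001 or 0.032 tissue culture infective dose per cell. EC50 is the concentration preventing 50% of viral cytopathic effect, from a single triplicate assay. No effect means no activity up to 100 μM or up to the cytotoxic concentration.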

[4] = molecular target: Human immunodeficiency virus type 1 protease (Human immunodeficiency virus 1, UniProt Q72874); experiment: Inhibition of purified recombinant HIV-1 protease in a fluorogenic assay
Summary of the method: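 Purified recombinant HIV-1 protease, with cleavage of the fluorogenic substrate DABCYL-[…]-Pro-Ile-Val-Gln-EDANS as read-out. Value is the inhibitor concentration giving 50% inhibition of protease activity.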

MT4 = experiment: In vitro for cytotoxicity in MT-4 lymphocytes in the absence of HIV infection.; format: functional; conditions: Homo sapiens; summary of the method: as §1
[5] = system: Human immunodeficiency virus 1; experiment: In vitro for inhibition of cytopathic effect of HIV-1 3B in MT-4 lymphocytes.; format: functional, organism-based; summary of the method: as §2

Compound	solubility [1] [µg/mL]	CC50 [2] [nM]	EC50 [3] [nM]	IC50 [4] [nM]	CC50 (MT4) [nM]	EC50 [5] [nM]
CC(C)[C@H](NC(=O)N(C)Cc1cscn1)C(=O)N[C@@H](Cc1ccccc1)[C@H](O)[C@@H](O)[C@H](Cc1ccccc1)NC(=O)[C@H](NC(=O)N(C)Cc1csc(N)n1)C(C)C	331 (≈ 403 µM)	> 100000	1500	< 1	–	–
CC(C)[C@H](NC(=O)N1CCN(c2ccccc2)CC1)C(=O)N[C@@H](Cc1ccccc1)[C@@H](O)[C@@H](O)[C@H](Cc1ccccc1)NC(=O)[C@H](NC(=O)N1CCN(c2ccccc2)CC1)C(C)C	1 (≈ 1.14 µM)	18000	1700	1.4	–	–
CC(C)[C@H](NS(=O)(=O)CCc1ccccn1)C(=O)N[C@@H](Cc1ccccc1)[C@H](O)[C@H](O)[C@H](Cc1ccccc1)NC(=O)[C@H](NS(=O)(=O)CCc1ccccn1)C(C)C	0.047 (≈ 0.0561 µM)	> 100000	1800	1.6	–	–
CC(C)[C@H](NC(=O)CCc1cccnc1)C(=O)N[C@@H](Cc1ccccc1)[C@@H](O)[C@@H](O)[C@H](Cc1ccccc1)NC(=O)[C@H](NC(=O)CCc1cccnc1)C(C)C	–	> 100000	9500	1.5	–	–
CC(C)[C@H](NS(=O)(=O)CCc1ccncc1)C(=O)N[C@@H](Cc1ccccc1)[C@H](O)[C@H](O)[C@H](Cc1ccccc1)NC(=O)[C@H](NS(=O)(=O)CCc1ccncc1)C(C)C	55 (≈ 65.7 µM)	> 100000	19000	13	–	–
CC(C)[C@H](NS(=O)(=O)CCc1ccccn1)C(=O)N[C@@H](Cc1ccccc1)[C@@H](O)[C@H](O)[C@H](Cc1ccccc1)NC(=O)[C@H](NS(=O)(=O)CCc1ccccn1)C(C)C	–	> 100000	1500	< 1	–	–
CC(C)[C@H](NC(=O)N(C)CCc1ccccn1)C(=O)N[C@@H](Cc1ccccc1)[C@@H](O)[C@@H](O)[C@H](Cc1ccccc1)NC(=O)[C@H](NC(=O)N(C)CCc1ccccn1)C(C)C	355 (≈ 431 µM)	–	–	22	> 100000	13000
CC(C)[C@H](NC(=O)OCCN1CCOCC1)C(=O)N[C@@H](Cc1ccccc1)[C@@H](O)[C@@H](O)[C@H](Cc1ccccc1)NC(=O)[C@H](NC(=O)OCCN1CCOCC1)C(C)C	132 (≈ 162 µM)	> 100000	14000	20	–	–
CC(C)[C@H](NC(=O)N1CCOCC1)C(=O)N[C@@H](Cc1ccccc1)[C@H](O)[C@H](O)[C@H](Cc1ccccc1)NC(=O)[C@H](NC(=O)N1CCOCC1)C(C)C	–	> 100000	88000	43	–	–
CC(C)[C@H](NS(=O)(=O)CCc1ccccn1)C(=O)N[C@@H](Cc1ccccc1)[C@@H](O)[C@@H](O)[C@H](Cc1ccccc1)NC(=O)[C@H](NS(=O)(=O)CCc1ccccn1)C(C)C	26 (≈ 31.1 µM)	> 100000	2000	< 1	–	–
CC(C)[C@H](NC(=O)N(C)Cc1ccccn1)C(=O)N[C@@H](Cc1ccccc1)[C@H](O)[C@@H](O)[C@H](Cc1ccccc1)NC(=O)[C@H](NC(=O)N(C)Cc1cccnc1)C(C)C	420 (≈ 528 µM)	–	–	< 1	> 100000	480
CC(C)[C@H](NC(=O)N(C)Cc1ccccn1)C(=O)N[C@@H](Cc1ccccc1)[C@@H](O)[C@H](O)[C@H](Cc1ccccc1)NC(=O)[C@H](NC(=O)N(C)Cc1ccccn1)C(C)C	197 (≈ 248 µM)	–	–	< 1	> 100000	270
CC(C)[C@H](NC(=O)N(C)Cc1nc2ccccc2[nH]1)C(=O)N[C@@H](Cc1ccccc1)[C@@H](O)[C@H](O)[C@H](Cc1ccccc1)NC(=O)[C@H](NC(=O)N(C)Cc1nc2ccccc2[nH]1)C(C)C	6.6 (≈ 7.56 µM)	–	–	< 1	27000	1700
CC(C)[C@H](NC(=O)N(C)Cc1ccccn1)C(=O)N[C@@H](Cc1ccccc1)[C@H](O)[C@@H](O)[C@H](Cc1ccccc1)NC(=O)[C@H](NC(=O)N(C)Cc1cscn1)C(C)C	1 (≈ 1.25 µM)	–	–	< 1	> 100000	200
CC(C)[C@H](NS(=O)(=O)CCc1ccncc1)C(=O)N[C@@H](Cc1ccccc1)[C@@H](O)[C@H](O)[C@H](Cc1ccccc1)NC(=O)[C@H](NS(=O)(=O)CCc1ccncc1)C(C)C	32 (≈ 38.2 µM)	> 100000	16000	24	–	–
CC(C)[C@H](NC(=O)N(C)CCc1ccccn1)C(=O)N[C@@H](Cc1ccccc1)[C@H](O)[C@H](O)[C@H](Cc1ccccc1)NC(=O)[C@H](NC(=O)N(C)CCc1ccccn1)C(C)C	86 (≈ 104 µM)	–	–	31	95000	12000
CC(C)[C@H](NC(=O)N(C)Cc1csc(N)n1)C(=O)N[C@@H](Cc1ccccc1)[C@@H](O)[C@H](O)[C@H](Cc1ccccc1)NC(=O)[C@H](NC(=O)N(C)Cc1csc(N)n1)C(C)C	184 (≈ 220 µM)	> 100000	2300	< 1	–	–

Compound	solubility [1] [µg/mL]	CC50 [2] [nM]	EC50 [3] [nM]	IC50 [4] [nM]	CC50 (MT4) [nM]	EC50 [5] [nM]
CC(C)[C@H](NC(=O)/C=C/c1cccnc1)C(=O)N[C@@H](Cc1ccccc1)[C@@H](O)[C@@H](O)[C@H](Cc1ccccc1)NC(=O)[C@H](NC(=O)/C=C/c1cccnc1)C(C)C	23 (≈ 30.2 µM)	–	–	5.3	> 100000	6200
CC(C)[C@H](NC(=O)CCc1ccccn1)C(=O)N[C@@H](Cc1ccccc1)C(O)[C@H](Cc1ccccc1)NC(=O)[C@H](NC(=O)CCc1ccccn1)C(C)C (some centres not stated)	–	> 100000	2200	12	–	–
CC(C)[C@H](NC(=O)OCc1cccnc1)C(=O)N[C@@H](Cc1ccccc1)[C@@H](O)[C@H](Cc1ccccc1)NC(=O)[C@H](NC(=O)OCc1ccccc1)C(C)C	0.9 (≈ 1.22 µM)	–	–	4	> 100000	2800
CC(C)[C@H](NC(=O)N(C)CCc1ccccn1)C(=O)N[C@@H](Cc1ccccc1)[C@@H](O)[C@H](O)[C@H](Cc1ccccc1)NC(=O)[C@H](NC(=O)N(C)CCc1ccccn1)C(C)C	66 (≈ 80.2 µM)	–	–	5.2	61000	4200
CC(C)[C@H](NC(=O)N(C)Cc1ccccn1)C(=O)N[C@@H](Cc1ccccc1)[C@H](O)[C@@H](O)[C@H](Cc1ccccc1)NC(=O)[C@H](NC(=O)N(C)Cc1csc(N)n1)C(C)C	386 (≈ 473 µM)	–	–	< 1	> 100000	560
CC(C)[C@H](NC(=O)N1CCN(Cc2ccccc2)CC1)C(=O)N[C@@H](Cc1ccccc1)[C@H](O)[C@H](O)[C@H](Cc1ccccc1)NC(=O)[C@H](NC(=O)N1CCN(Cc2ccccc2)CC1)C(C)C	1.7 (≈ 1.88 µM)	> 100000	9400	9	–	–
CC(C)[C@H](NC(=O)OCc1ccccc1)C(=O)N[C@@H](Cc1ccccc1)[C@@H](O)[C@@H](O)[C@H](Cc1ccccc1)NC(=O)[C@H](NC(=O)OCc1ccccc1)C(C)C	< 0.03	–	–	< 1	> 100000	110
CC(C)[C@H](NC(=O)N(C)Cc1nc2ccccc2[nH]1)C(=O)N[C@@H](Cc1ccccc1)[C@H](O)[C@H](O)[C@H](Cc1ccccc1)NC(=O)[C@H](NC(=O)N(C)Cc1nc2ccccc2[nH]1)C(C)C	18 (≈ 20.6 µM)	–	–	< 1	31000	1900
CC(C)[C@H](NS(=O)(=O)CCc1ccncc1)C(=O)N[C@@H](Cc1ccccc1)[C@@H](O)[C@@H](O)[C@H](Cc1ccccc1)NC(=O)[C@H](NS(=O)(=O)CCc1ccncc1)C(C)C	5.6 (≈ 6.69 µM)	> 100000	17000	5.7	–	–
CC(C)[C@H](NC(=O)OCc1ccccn1)C(=O)N[C@@H](Cc1ccccc1)[C@@H](O)[C@H](O)[C@H](Cc1ccccc1)NC(=O)[C@H](NC(=O)OCc1ccccn1)C(C)C	2.4 (≈ 3.12 µM)	–	–	< 1	> 100000	60
CC(C)[C@H](NC(=O)N(C)Cc1cscn1)C(=O)N[C@@H](Cc1ccccc1)[C@@H](O)[C@@H](O)[C@H](Cc1ccccc1)NC(=O)[C@H](NC(=O)N(C)Cc1cscn1)C(C)C	286 (≈ 354 µM)	–	–	< 1	> 100000	630
CC(C)[C@H](NC(=O)CCc1cccnc1)C(=O)N[C@@H](Cc1ccccc1)C(O)[C@H](Cc1ccccc1)NC(=O)[C@H](NC(=O)CCc1cccnc1)C(C)C (some centres not stated)	–	55000	10000	22	–	–
CC(C)[C@H](NC(=O)N(C)Cc1nccs1)C(=O)N[C@@H](Cc1ccccc1)[C@@H](O)[C@H](O)[C@H](Cc1ccccc1)NC(=O)[C@H](NC(=O)N(C)Cc1nccs1)C(C)C	101 (≈ 125 µM)	–	–	< 1	> 100000	390
CC(C)[C@H](NC(=O)/C=C/c1cccnc1)C(=O)N[C@@H](Cc1ccccc1)C(O)[C@H](Cc1ccccc1)NC(=O)[C@H](NC(=O)/C=C/c1cccnc1)C(C)C (some centres not stated)	4.9 (≈ 6.7 µM)	–	–	2.2	> 100000	2800
CC(C)[C@H](NC(=O)N(C)Cc1cscn1)C(=O)N[C@@H](Cc1ccccc1)[C@@H](O)[C@H](O)[C@H](Cc1ccccc1)NC(=O)[C@H](NC(=O)N(C)Cc1cscn1)C(C)C	159 (≈ 197 µM)	–	–	< 1	> 100000	190
CC(C)[C@H](NC(=O)OCc1ccccn1)C(=O)N[C@@H](Cc1ccccc1)[C@H](O)[C@H](O)[C@H](Cc1ccccc1)NC(=O)[C@H](NC(=O)OCc1ccccn1)C(C)C	0.21 (≈ 0.273 µM)	–	–	< 1	> 100000	230
